Assay results as given in ChEMBL document CHEMBL4385610, “Selective Inhibition of Histone Deacetylase 10: Hydrogen Bonding to the Gatekeeper Residue is Implicated” (J Med Chem, 2019).
Activity calls are given as the source filed them. The calls are words filed in the database; no cut-off is given here.

Key:
[1] = biological target: T1, Polyamine deacetylase HDAC10 (Homo sapiens, UniProt Q969S8); experiment: Inhibition of tubastatin-Alexa647-tracer binding to recombinant GST-tagged HDAC10 (unknown origin) measured after 1 hr by TR-FRET assay
T1 sequence (Q969S8 whole entry): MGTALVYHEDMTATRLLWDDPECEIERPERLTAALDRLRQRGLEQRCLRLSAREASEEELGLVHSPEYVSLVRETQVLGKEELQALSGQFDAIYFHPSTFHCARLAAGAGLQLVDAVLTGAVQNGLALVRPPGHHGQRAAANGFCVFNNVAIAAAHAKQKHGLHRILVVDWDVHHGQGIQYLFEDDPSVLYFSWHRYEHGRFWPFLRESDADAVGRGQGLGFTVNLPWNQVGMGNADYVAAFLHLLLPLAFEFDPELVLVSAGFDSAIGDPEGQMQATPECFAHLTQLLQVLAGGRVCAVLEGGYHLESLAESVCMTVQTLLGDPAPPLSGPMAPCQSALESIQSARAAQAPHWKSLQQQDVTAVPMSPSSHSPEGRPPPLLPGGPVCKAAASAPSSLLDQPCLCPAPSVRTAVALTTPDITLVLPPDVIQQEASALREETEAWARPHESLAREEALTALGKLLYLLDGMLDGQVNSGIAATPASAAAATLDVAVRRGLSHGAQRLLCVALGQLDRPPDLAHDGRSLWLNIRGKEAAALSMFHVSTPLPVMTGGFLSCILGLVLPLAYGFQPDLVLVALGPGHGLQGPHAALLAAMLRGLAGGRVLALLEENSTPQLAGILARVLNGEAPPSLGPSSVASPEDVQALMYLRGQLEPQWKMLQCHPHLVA

[2] = biological target: T1, Polyamine deacetylase HDAC10; experiment: Inhibition of dye-labeled tracer binding to HDAC10 (unknown origin) transfected in human HeLa cells measured after 2 hrs by nano-luciferase reporter gene-based BRET assay; format: cell-based
Histone deacetylase 2 = Histone deacetylase 2 (Homo sapiens, UniProt Q92769); experiment: Inhibition of recombinant full-length C-terminal His-tagged human HDAC2 expressed in baculovirus infected Sf9 insect cells measured after 40 mins by HDAC-Glo1/2 luminescent assay; format: cell-based
Chain of Histone deacetylase 2 (Q92769 whole entry): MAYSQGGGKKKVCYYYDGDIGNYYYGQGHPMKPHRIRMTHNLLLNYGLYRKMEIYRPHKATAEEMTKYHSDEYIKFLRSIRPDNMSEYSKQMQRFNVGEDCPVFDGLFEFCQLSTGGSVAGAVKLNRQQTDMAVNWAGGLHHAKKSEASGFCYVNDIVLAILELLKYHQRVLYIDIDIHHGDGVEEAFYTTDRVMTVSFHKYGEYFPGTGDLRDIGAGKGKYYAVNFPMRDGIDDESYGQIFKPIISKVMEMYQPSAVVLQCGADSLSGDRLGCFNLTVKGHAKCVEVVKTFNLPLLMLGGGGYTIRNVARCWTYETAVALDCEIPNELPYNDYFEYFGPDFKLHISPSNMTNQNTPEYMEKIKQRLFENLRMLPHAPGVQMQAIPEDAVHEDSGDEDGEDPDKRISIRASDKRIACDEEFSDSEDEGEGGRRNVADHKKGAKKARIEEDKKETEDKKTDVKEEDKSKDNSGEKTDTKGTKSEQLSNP

[3] = biological target: T2, Protein deacetylase HDAC6 (Homo sapiens, UniProt Q9UBN7); experiment: Inhibition of dye-labeled tracer binding to HDAC6 (unknown origin) transfected in human HeLa cells measured after 2 hrs by nano-luciferase reporter gene-based BRET assay; format: cell-based
T2 sequence (Q9UBN7 whole entry): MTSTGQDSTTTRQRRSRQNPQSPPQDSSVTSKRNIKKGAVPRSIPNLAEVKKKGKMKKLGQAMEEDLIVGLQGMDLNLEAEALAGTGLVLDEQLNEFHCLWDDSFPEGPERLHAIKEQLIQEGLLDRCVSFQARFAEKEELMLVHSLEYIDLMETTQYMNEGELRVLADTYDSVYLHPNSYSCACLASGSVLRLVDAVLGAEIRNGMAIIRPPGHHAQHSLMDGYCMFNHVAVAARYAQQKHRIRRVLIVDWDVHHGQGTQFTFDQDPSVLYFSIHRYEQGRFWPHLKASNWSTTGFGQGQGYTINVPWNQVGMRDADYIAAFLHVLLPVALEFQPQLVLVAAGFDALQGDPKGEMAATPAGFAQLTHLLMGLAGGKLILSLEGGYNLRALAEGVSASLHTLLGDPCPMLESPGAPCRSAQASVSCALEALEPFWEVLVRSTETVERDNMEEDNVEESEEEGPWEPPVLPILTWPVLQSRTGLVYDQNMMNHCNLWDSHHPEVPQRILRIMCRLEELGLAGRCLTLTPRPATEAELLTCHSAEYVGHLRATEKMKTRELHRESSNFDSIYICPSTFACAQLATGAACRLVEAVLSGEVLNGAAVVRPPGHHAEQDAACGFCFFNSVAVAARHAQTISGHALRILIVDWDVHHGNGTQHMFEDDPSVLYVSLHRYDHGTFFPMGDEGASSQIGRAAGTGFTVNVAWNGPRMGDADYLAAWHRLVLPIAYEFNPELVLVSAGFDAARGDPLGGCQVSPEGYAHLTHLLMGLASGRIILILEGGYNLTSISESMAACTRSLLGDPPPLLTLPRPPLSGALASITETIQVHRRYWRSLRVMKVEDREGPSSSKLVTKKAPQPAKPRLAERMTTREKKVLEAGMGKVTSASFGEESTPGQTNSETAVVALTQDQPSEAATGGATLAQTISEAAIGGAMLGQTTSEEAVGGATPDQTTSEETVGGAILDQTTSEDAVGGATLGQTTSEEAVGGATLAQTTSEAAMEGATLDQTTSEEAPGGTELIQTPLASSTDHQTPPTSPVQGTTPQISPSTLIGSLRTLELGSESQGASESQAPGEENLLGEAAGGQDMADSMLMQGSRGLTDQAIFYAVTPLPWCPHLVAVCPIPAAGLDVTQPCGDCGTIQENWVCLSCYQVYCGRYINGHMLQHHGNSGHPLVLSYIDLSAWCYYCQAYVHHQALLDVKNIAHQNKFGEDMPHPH
In short: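 Live-cell target engagement by BRET: cells overexpressing nano-luciferase-tagged HDAC6 or HDAC10 are given a dye-labelled tracer and the nano-luciferase substrate, and a competing binder disrupts BRET. pIC50 comes from pooled data of two biological replicates, each run in triplicate. The selectivity fold is taken from the HDAC10 and HDAC6 BRET values.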

Histone deacetylase 1 = Histone deacetylase 1 (Homo sapiens, UniProt Q13547); experiment: Inhibition of recombinant full-length C-terminal FLAG-fused/His-tagged human HDAC1 expressed in baculovirus infected Sf9 insect cells measured after 40 mins by HDAC-Glo1/2 luminescent assay
Chain of Histone deacetylase 1 (Q13547 whole entry, the tested form may be a part): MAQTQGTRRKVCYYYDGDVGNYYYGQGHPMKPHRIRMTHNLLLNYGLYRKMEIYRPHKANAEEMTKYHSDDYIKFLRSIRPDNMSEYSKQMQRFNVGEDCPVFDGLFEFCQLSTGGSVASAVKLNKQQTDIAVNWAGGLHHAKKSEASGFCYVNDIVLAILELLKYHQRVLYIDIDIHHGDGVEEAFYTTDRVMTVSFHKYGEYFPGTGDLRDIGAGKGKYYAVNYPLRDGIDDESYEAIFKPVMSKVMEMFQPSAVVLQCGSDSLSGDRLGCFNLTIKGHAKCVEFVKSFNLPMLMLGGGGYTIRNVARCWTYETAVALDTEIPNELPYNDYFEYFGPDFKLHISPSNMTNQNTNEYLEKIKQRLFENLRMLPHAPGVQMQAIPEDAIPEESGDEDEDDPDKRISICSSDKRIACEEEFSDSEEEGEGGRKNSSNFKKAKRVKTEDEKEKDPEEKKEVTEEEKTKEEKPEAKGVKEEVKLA

Histone deacetylase 8 = biological target: T3, Histone deacetylase 8 (Homo sapiens, UniProt Q9BY41); experiment: Inhibition of recombinant human full length C-terminal His-tagged HDAC8 expressed in baculovirus infected insect cells measured after 40 mins by HDAC-Glo1/2 luminescent assay
T3 sequence (Q9BY41 whole entry): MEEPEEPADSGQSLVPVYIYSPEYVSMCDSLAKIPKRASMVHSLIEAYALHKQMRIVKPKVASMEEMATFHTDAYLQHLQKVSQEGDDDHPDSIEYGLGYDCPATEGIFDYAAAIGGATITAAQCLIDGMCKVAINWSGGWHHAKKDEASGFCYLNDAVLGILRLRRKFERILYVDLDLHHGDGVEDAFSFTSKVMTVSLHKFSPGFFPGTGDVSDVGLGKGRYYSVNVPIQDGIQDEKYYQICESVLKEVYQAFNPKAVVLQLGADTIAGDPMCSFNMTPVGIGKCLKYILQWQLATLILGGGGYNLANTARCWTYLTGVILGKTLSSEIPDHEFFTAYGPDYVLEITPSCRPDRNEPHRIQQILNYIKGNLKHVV

[4] = biological target: Histone deacetylase 3/Nuclear receptor corepressor 2 (HDAC3/NCoR2) (Homo sapiens, UniProt O15379); experiment: Inhibition of human recombinant full length C-terminal His-tagged HDAC3 (1 to 428 residues)/N-terminal GST-tagged NCOR2 (395 to 489 residues) expressed in baculovirus infected insect cells measured after 40 mins by HDAC-Glo1/2 luminescent assay
Chain of Histone deacetylase 3/Nuclear receptor corepressor 2 (HDAC3/NCoR2) (O15379 whole entry, the tested form may be a part): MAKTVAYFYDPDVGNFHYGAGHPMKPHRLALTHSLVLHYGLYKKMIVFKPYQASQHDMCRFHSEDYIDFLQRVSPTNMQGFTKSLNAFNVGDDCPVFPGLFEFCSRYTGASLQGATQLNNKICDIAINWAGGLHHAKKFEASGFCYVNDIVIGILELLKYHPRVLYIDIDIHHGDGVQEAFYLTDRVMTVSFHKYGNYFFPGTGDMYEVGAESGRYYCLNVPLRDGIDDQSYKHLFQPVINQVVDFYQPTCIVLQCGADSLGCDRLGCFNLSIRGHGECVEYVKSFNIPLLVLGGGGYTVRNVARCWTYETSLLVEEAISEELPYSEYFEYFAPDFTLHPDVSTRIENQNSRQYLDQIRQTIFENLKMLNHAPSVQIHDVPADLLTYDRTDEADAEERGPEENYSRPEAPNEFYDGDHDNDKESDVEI
Chain of Histone deacetylase 3/Nuclear receptor corepressor 2 (HDAC3/NCoR2) (Q9Y618 whole entry, further chain, the tested form may be a part): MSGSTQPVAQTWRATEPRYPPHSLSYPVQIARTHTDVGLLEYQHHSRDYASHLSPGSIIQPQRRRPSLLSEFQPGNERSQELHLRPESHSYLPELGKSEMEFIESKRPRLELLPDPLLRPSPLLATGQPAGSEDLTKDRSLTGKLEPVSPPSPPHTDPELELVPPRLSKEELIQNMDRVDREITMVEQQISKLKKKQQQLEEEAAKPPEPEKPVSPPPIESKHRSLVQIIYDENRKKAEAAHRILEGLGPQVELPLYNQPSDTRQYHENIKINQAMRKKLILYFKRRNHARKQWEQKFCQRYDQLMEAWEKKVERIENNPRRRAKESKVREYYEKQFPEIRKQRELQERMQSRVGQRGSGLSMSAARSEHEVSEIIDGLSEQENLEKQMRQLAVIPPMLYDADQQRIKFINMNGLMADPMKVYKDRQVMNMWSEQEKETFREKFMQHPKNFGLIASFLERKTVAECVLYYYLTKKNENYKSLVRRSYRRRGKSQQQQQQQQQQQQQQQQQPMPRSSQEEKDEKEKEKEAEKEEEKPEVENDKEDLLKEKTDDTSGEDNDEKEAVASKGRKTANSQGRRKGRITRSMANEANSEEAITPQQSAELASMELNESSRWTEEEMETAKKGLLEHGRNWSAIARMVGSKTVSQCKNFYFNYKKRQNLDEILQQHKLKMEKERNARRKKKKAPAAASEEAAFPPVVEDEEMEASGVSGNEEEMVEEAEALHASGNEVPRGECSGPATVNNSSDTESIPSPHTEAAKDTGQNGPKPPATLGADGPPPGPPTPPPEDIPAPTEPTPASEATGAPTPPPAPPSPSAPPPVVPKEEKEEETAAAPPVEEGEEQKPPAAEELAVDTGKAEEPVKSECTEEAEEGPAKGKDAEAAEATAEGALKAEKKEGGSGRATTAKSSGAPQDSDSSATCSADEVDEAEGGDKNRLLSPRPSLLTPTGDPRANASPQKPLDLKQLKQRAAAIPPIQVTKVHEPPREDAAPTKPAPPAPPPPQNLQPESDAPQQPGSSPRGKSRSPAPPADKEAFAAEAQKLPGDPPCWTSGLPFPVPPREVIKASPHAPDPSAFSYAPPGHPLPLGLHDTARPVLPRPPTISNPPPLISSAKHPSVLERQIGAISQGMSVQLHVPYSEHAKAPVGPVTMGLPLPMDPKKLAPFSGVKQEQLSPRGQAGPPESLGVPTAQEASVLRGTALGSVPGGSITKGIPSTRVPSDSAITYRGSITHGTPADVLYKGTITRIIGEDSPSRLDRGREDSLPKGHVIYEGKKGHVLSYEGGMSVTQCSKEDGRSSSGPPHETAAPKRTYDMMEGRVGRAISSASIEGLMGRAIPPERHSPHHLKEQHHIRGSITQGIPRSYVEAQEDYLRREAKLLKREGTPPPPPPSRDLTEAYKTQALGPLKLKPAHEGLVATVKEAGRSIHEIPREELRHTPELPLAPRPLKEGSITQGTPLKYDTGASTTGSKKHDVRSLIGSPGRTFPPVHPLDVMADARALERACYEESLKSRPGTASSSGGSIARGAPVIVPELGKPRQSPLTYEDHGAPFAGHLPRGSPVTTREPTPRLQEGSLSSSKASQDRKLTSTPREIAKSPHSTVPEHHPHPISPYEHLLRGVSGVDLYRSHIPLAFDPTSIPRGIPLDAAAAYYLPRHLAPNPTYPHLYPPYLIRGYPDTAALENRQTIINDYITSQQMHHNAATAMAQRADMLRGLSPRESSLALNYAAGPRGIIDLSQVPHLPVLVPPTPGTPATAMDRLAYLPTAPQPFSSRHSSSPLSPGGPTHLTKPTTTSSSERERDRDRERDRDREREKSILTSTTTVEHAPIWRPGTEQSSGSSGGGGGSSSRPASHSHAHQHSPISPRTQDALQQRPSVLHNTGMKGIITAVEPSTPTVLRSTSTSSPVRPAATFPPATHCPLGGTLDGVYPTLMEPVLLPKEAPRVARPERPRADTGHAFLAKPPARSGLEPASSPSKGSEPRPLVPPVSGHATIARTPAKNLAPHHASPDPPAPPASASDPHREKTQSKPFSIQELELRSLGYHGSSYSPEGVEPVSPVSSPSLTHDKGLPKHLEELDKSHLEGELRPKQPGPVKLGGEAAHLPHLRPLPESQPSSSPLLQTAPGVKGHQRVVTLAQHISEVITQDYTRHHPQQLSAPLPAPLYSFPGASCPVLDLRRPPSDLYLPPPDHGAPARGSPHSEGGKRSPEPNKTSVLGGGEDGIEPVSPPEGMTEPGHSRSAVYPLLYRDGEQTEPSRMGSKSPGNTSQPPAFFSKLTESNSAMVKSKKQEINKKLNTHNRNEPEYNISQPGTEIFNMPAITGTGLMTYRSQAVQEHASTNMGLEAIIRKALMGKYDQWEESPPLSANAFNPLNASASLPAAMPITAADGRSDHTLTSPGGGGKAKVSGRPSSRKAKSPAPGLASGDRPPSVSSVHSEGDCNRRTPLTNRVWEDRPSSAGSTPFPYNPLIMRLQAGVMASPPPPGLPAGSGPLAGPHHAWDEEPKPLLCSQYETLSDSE

[5] = biological target: T4, Protein deacetylase HDAC6 (Homo sapiens) (UniProt Q9UBN7); experiment: Inhibition of HDAC6 in human BE(2)-C cells assessed as increase in tubulin acetylation at 10 uM measured after 24 hrs by Western blot analysis; format: cell-based
T4 sequence (whole entry): T2 sequence (Q9UBN7 whole entry)
In short: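 In the neuroblastoma BE(2)-C line, HDAC6 inhibition is read as tubulin acetylation by Western blot, comparing acetylated tubulin with total tubulin.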

SMILES | IC50 [1] | IC50 [2] | IC50 (Histone deacetylase 2) | IC50 [3] | IC50 (Histone deacetylase 1) | IC50 (Histone deacetylase 8) | IC50 [4] | inhibition [5]
CN1CCc2c(n(Cc3ccc(C(=O)NO)cc3)c3ccccc23)C1 | 200 nM | 158 nM | 25100 nM | 63.1 nM | 3160 nM | 3980 nM | 3980 nM | 
O=C(NO)c1ccc(Cn2c3c(c4ccccc42)CCCC3)cc1 | 1000 nM | 2510 nM |  | 63.1 nM |  |  |  | 
O=C(CCCCCCNC(=O)c1cnc(N(c2ccccc2)c2ccccc2)nc1)NO [RICOLINOSTAT] | 126 nM | 1580 nM |  |  |  |  |  | 
CN(C)CCc1cn(Cc2ccc(C(=O)NO)cc2)c2ccccc12 | 20 nM | 25.1 nM |  |  |  |  |  | 
O=C(NO)c1ccc(Cn2c3ccccc3c3ccccc32)cc1 | 2000 nM | 3980 nM |  | 39.8 nM |  |  |  | 
O=C(NO)c1ccc(CC(=O)N(CCO)c2ccccc2)cc1 | 79.4 nM | 316 nM |  |  |  |  |  | 
O=C(NO)c1ccc(Cn2c3c(c4ccccc42)COCC3)cc1 | 631 nM | 1000 nM | 7940 nM | 20 nM | 1580 nM | 794 nM | 1260 nM | 
C#Cc1cccc(Nc2ncnc3cc(OC)c(OCCCCCCC(=O)NO)cc23)c1 [CUDC-101] | 126 nM | 398 nM |  |  |  |  |  | 
CC(C)(C)OC(=O)Nc1ccc(-c2cc(C(=O)NCCCCCCC(=O)NO)no2)cc1 | 316 nM | 794 nM |  |  |  |  |  | 
O=C(NO)c1ccc(Cn2ccc3ccccc32)cc1 | 63.1 nM | 158 nM |  | 63.1 nM |  |  |  | 
Cn1cc(CNCC2CCN(c3ncc(C(=O)NO)cn3)CC2)c2ccccc21 [QUISINOSTAT] | 10 nM | 39.8 nM |  |  |  |  |  | 
Cc1c(C)n(Cc2ccc(C(=O)NO)cc2)c2ccccc12 | 316 nM | 631 nM | 12600 nM | 31.6 nM | 2510 nM | 1580 nM | 3160 nM | 
CN(C)Cc1nn(Cc2ccc(C(=O)NO)cc2)c2ccccc12 | 20 nM |  | 7940 nM | 126 nM | 1260 nM | 794 nM | 794 nM | 
CC(=O)N1CCc2c(c3ccccc3n2Cc2ccc(C(=O)NO)cc2)C1 | 501 nM | 2000 nM |  | 79.4 nM |  |  |  | 
O=C(NO)c1ccc(Cn2c3c(c4ccccc42)CSCC3)cc1 | 316 nM | 398 nM |  | 126 nM |  |  |  | 
CN(C)Cc1cn(Cc2ccc(C(=O)NO)cc2)c2ccccc12 | 5.01 nM | 3.98 nM | 6310 nM | 158 nM | 1000 nM | 398 nM | 631 nM | 

Now from value to compound:

IC50 [1] | IC50 [2] | IC50 (Histone deacetylase 2) | IC50 [3] | IC50 (Histone deacetylase 1) | IC50 (Histone deacetylase 8) | IC50 [4] | inhibition [5] | SMILES
158 nM | 251 nM |  | 79.4 nM |  |  |  |  | CC(C)(C)OC(=O)NCc1cn(Cc2ccc(C(=O)NO)cc2)c2ccccc12
5010 nM | > 39800 nM |  | 2000 nM |  |  |  | Active | CC(C)(C)c1cc2ccccc2n1Cc1ccc(C(=O)NO)cc1
126 nM | 200 nM |  | 63.1 nM |  |  |  |  | COCCc1cn(Cc2ccc(C(=O)NO)cc2)c2ccccc12
3.98 nM | 3.98 nM | 6310 nM | 158 nM | 794 nM | 316 nM | 398 nM |  | O=C(NO)c1ccc(Cn2cc(CN3CCCC3)c3ccccc32)cc1
5.01 nM | 5.01 nM | 2000 nM | 126 nM | 316 nM | 398 nM | 158 nM |  | CN1CCCC1c1cn(Cc2ccc(C(=O)NO)cc2)c2ccccc12 (racemic)
79.4 nM | 200 nM |  | 31.6 nM |  |  |  |  | O=C(NO)c1ccc(Cn2cc(CCO)c3ccccc32)cc1
25.1 nM | 50.1 nM | 3160 nM | 79.4 nM | 631 nM | 398 nM | 501 nM |  | Cn1cncc1-c1cn(Cc2ccc(C(=O)NO)cc2)c2ccccc12
